Source: PubChem
S100A4 MyoIIA: inhibitors of S100A4-myosin IIA peptide binding, primary screen, biochemical, fluorescence polarization, TAMRA-MyoIIA peptide; Protein S100-A4 (Homo sapiens), P26447; inhibition, % at 10.7 µM; 360,000 compounds, 0.14% hits;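 active = mean inhibition of at least 70% across replicates, with every replicate also reaching that level; inconclusive = mean inhibition reaches 70% but some replicates fall short; inactive = mean inhibition below 70%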
Target sequence (P26447 whole entry, looked up): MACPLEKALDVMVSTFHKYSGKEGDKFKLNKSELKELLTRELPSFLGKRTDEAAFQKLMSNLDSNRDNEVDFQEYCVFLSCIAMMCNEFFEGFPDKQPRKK
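Test system: S100A4 monomer protein; Medium: HEPES pH 7.2 with CaCl2, KCl, NaCl, DTT, Triton; Probe or stimulus: TAMRA-labelled myosin IIA heavy-chain peptide probe, 5 nM; Doses: one dose per compound; Times: polarization read 5 min after assay mix addition, stable 5–60 min; Benchmarks: neutral control DMSO, positive control TFP.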
DENV2 CPE rescue: inhibitors of DENV2 cytopathic effect, primary screen, cell-based, plate reader, single concentration | DENV2-infected cells, cytopathic effect rescue | CPE inhibition, % at 9.99 µM | 350,000 compounds, 1.7% hits | AID 651640, 2012; in the data active = CPE inhibition above about 20%, passing the limit was not always enough; inconclusive = no clear call, values can overlap the other calls; tested in BHK-21 cells
PfHsp90 yeast 2: growth inhibition of PfHsp90-expressing yeast, primary screen, antimalarial PfHsp90 inhibitor project, S. cerevisiae, BacTiter-Glo luminescence, single point, set 2. AID 504621, 2011. BacTiter-Glo ATP, 48 h; yeast lacking PDR1 and PDR3 efflux regulators. inhibition, % at 9.4 µM. 310,000 compounds, 0.32% hits;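 active = every replicate shows inhibition above about 80%, whatever the replicate mean, limit read from the data; inconclusive = mean inhibition reaches the set limit but some replicate falls short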
AF4-AF9 inh: inhibitors of AF4 peptide binding to AF9, primary screen, biochemical, AlphaScreen, biotin-AF4 peptide, FLAG-AF9, single point. Protein AF-9 (Homo sapiens), P42568. inhibition, % at 10 µM. 350,000 compounds, 0.47% hits. AID 651704, 2012;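 active = every replicate reaching a set inhibition limit, whatever the replicate mean, cut at about 25% in these data; inconclusive = mean inhibition reaches that limit but some replicates miss it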
Target sequence (P42568 whole entry, looked up): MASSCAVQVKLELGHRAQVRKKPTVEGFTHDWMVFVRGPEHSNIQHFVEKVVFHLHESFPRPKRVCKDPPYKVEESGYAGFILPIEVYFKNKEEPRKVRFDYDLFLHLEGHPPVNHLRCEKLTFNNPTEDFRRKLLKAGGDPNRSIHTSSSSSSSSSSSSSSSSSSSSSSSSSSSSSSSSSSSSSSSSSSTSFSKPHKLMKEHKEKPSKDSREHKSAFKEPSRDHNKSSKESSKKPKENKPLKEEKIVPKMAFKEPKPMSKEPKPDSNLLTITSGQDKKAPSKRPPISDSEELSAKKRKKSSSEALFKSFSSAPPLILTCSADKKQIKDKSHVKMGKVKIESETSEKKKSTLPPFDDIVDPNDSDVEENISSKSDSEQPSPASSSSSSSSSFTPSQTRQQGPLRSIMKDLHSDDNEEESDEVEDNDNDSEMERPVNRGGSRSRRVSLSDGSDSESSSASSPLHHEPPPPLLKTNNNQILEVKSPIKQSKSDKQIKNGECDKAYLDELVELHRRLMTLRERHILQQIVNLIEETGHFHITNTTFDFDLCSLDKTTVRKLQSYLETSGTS
Cneo AK release: Cryptococcus neoformans cell lysis inducers, primary screen, AK release luminescence, single concentration | C. neoformans lysis, adenylate kinase release luminescence, 4 h; normalised: neutral wells 0, clomiphene wells 100 | lysis activity, % at 15 µM | 360,000 compounds, 0.2% hits | AID 651654, 2012;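 active = mean lysis activity across replicates of at least 80%, whatever share of replicates individually reach that level; inactive = mean lysis activity below 80%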
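Material: C. neoformans cells; Schedule: 4 h static compound exposure, 37 °C, read 1 h post-reagent; Measured by: adenylate kinase release luminescence; Read-out: signal increase indicating cell lysis; Controls: Clomiphene as positive lysis control.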
rRNA inh HTS: reduced GFP signal of wild-type E. coli, primary screen, bacterial rRNA inhibitor project, GFP/RFP fluorescence, OD600, single point; E. coli WT GFP vs humanized-ribosome RFP mutants, 24 h; active compounds read low; DMSO median 0, no signal -100; GFP signal change (wild-type ribosome), % (test concentration not listed); 350,000 compounds, 1.6% hits;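 active = significant combined selectivity score with lowered wild-type GFP, culture density cut under 30%, mutant RFP and density less affected; inactive = any of these conditions unmet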
Hits are given with their value; 0 = inactive; ? = inconclusive; - = not tested or not shown. Compounds with a hit are over-represented: about 3.2% of the library has one in this group of screens.

SMILES	S100A4 MyoIIA	DENV2 CPE rescue	PfHsp90 yeast 2	AF4-AF9 inh	Cneo AK release	rRNA inh HTS
CO[C@@H](CN(C)S(=O)(=O)c1cn(C)cn1)[C@@H](C)CN(C(=O)Nc1ccc(F)cc1)[C@@H](C)CO	0	23.2	-	0	0	0
Cc1cc2c(cc1C)CSC(c1ccccc1O)SC2	-	-	0	-	0	-
Cc1noc(C)c1NC(=O)Nc1ccc2c(c1)C(=O)N([C@H](C)CO)C[C@@H](C)[C@@H](CN(C)C)OCCCC[C@@H](C)O2	0	0	-	0	0	0
COc1ccc2c3c([nH]c2c1)[C@@H](CO)N(S(=O)(=O)c1ccc(C)cc1)CC31CN(C(=O)Cc2cccnc2)C1	0	0	-	0	-	0
COc1cccc(NC(=O)Nc2ccc3c(c2)C(=O)N(C)[C@@H]2CC[C@@H](CC(=O)NCCc4ccccc4)O[C@@H]2CO3)c1	0	0	-	0	0	0
COc1ccc(S(=O)(=O)Nc2ccc3c(c2)C(=O)N([C@H](C)CO)C[C@@H](C)[C@@H](CN(C)Cc2ccc4c(c2)OCO4)OCCCC[C@@H](C)O3)cc1	0	21.1	-	0	0	0
O=C(O)c1ccc(COc2ccc3ccccc3c2)o1	0	0	0	0	0	-17.1
CC(C)NC(=O)N(C)C[C@@H]1Oc2ccc(NS(C)(=O)=O)cc2C(=O)N([C@@H](C)CO)C[C@@H]1C	0	20.4	-	0	0	0
COc1ccc(CN(C)C[C@H]2Oc3c(NC(=O)Nc4ccc(OC)cc4)cccc3C(=O)N([C@H](C)CO)C[C@@H]2C)cc1	0	0	-	0	0	0
C[C@@H]1CCCCO[C@@H](CN(C)S(=O)(=O)c2ccc(F)cc2)[C@H](C)CN([C@H](C)CO)C(=O)c2cc(NS(=O)(=O)c3ccc(F)cc3)ccc2O1	-	0	-	-	0	0
N#C[C@H]1[C@@H](c2ccc(C#Cc3ccccc3F)cc2)[C@H](CO)N1C(=O)C1CC1	0	0	-	0	0	0
C[C@H](CO)N1C[C@H](C)[C@@H](CN(C)S(C)(=O)=O)OCCCC[C@H](C)Oc2ccc(NS(=O)(=O)c3ccc(Cl)cc3)cc2C1=O	0	0	-	0	0	0
Cn1c(CNc2ccc(Cl)cc2)nnc1SCc1ccccc1	-	-	121.0	-	-	-
CN=c1scc(-c2ccccc2F)n1/N=C/c1ccc(O)c(O)c1O	0	0	0	?	0	0
O=[N+]([O-])c1cccnc1N1CCN(c2ccc(F)cc2)CC1	0	-	0	?	-	-32.5
Cc1noc(NS(=O)(=O)c2ccc(N/C=C\C(=O)c3cccc4ccccc34)cc2)c1C	0	0	0	0	0	-21.2
O=C(Nc1ccc(NC(=O)c2cccs2)cc1)c1ccc2c(c1)OCO2	0	0	0	0	0	0
C[C@@H]1CCCCO[C@@H](CN(C)C(=O)Nc2ccc(C(F)(F)F)cc2)[C@H](C)CN([C@@H](C)CO)C(=O)c2cc(NC(=O)c3ccncc3)ccc2O1	0	76	-	0	0	0
C[C@@H]1CN([C@H](C)CO)C(=O)c2cc(NC(=O)Nc3ccc(C(F)(F)F)cc3)ccc2O[C@@H](C)CCCCO[C@H]1CN(C)C(=O)NC1CCCCC1	0	0	-	0	0	0
CC1=NN(c2nc3ccccc3[nH]2)C(=O)/C1=C/N(C)C	-	-	80.7	-	-	-
COc1ccc(-c2csc(C3=C(O)CN(C(C)C)C3=N)n2)cc1OC	0	0	0	0	0	-34.9
Cc1ccc(-c2cc(-c3ccc(F)cc3)c(C#N)c(N)n2)o1	0	-	120.0	0	0	0
COc1ccc(S(=O)(=O)NC2CC3CCC2C3)cc1Cl (configuration not stated)	0	0	141	0	0	0
Cc1ccc(-n2nnnc2-c2cnc3ccc(Cl)cc3c2-c2ccccc2)cc1	-	-	-	-	0	-
COc1ccc2c3c([nH]c2c1)[C@H](CO)N(C(=O)CC1CC1)CC31CCN(C(=O)CC2CC2)CC1	0	0	-	0	-	0
SMILES	S100A4 MyoIIA	DENV2 CPE rescue	PfHsp90 yeast 2	AF4-AF9 inh	Cneo AK release	rRNA inh HTS
CC(C)C(=O)Nc1ccc2c(c1)C(=O)N(C)[C@@H]1CC[C@H](CC(=O)Nc3ccccc3)O[C@H]1CO2	0	0	-	0	0	0
Cc1c(C)c2c(OCC(=O)N3CCC(O)CC3)cc3c(c2oc1=O)CCC(C)(C)O3	0	46.6	0	0	0	-
CO[C@@H]1CN(C)C(=O)c2cc(NC(=O)Cc3ccccc3)ccc2OC[C@@H](C)N(CC2CC2)C[C@H]1C	0	0	-	0	0	0
Cc1cccc(N(CC(=O)NC2CC2)S(=O)(=O)c2ccc(Cl)cc2)c1	0	50	0	0	0	0
C[C@H](CO)N1C[C@H](C)[C@@H](CN(C)S(=O)(=O)c2ccc(Cl)cc2)OCCCC[C@H](C)Oc2ccc(N(C)C)cc2C1=O	-	-	-	-	-	0
O=C(C[C@@H]1CC[C@H]2[C@@H](COC[C@H](O)CN2CC2CCCC2)O1)NCC1CC1	0	0	-	0	-	0
O=C(c1cc(C2CC2)on1)N1CCN(C(c2ccccc2)c2ccccc2)CC1	0	40	-	0	0	0
COc1ccc(N=C2S/C(=C\c3ccc(OCC(=O)O)cc3)C(=O)N2CCc2c[nH]c3ccccc23)cc1	0	0	0	35.3	-	0
CCCCC(=O)NC(c1ccc(C(C)C)cc1)c1ccc2cccnc2c1O (configuration not stated)	0	0	89.7	0	0	0
CCc1nc2c(OCc3cccc(Cl)c3)cccn2c1N(C)C(=O)c1ccco1	0	22.7	-	0	0	0
N#C[C@H]1[C@@H](c2ccc(C3=CCCCC3)cc2)[C@H](CO)N1C(=O)NC1CCCC1	-	0	-	0	-	0
N#Cc1ccc(C23CC4(C2)[C@H](CN(Cc2ccc(C(F)(F)F)cc2)[C@@H]4c2ccccc2)C3c2ccccc2)cc1 (some centres not stated)	0	0	0	-	135	0
CCCCC#Cc1ccc(C(=O)NNC(=O)Nc2cc(Cl)cc(Cl)c2)o1	0	0	0	0	-	-40.5
O=C(Cn1cc([N+](=O)[O-])cn1)NCC1CCCO1 (configuration not stated)	0	0	0	0	0	0
COc1ccc(S(=O)(=O)N(C)C[C@@H]2Oc3ccc(NC(=O)Nc4c(C)noc4C)cc3C(=O)N([C@H](C)CO)C[C@H]2C)cc1	0	0	-	0	0	0
C[C@H]1CN([C@@H](C)CO)C(=O)Cc2cc(NC(=O)Cn3cnnn3)ccc2O[C@@H]1CN(C)Cc1ccc(C(=O)Nc2ccccc2N)cc1	0	0	-	0	-	0
Cc1c(Cl)cccc1NC(=S)NCCc1ccc(Cl)cc1	0	0	0	0	113.1	0
O=C1c2ccccc2C(c2nnnn2-c2ccc3c(c2)OCCO3)N1CCc1ccccc1F (configuration not stated)	0	0	-	0	-	-34
Cc1ccc(S(=O)(=O)Nc2ccc3c(c2)C(=O)N([C@H](C)CO)C[C@@H](C)[C@@H](CN(C)Cc2ccncc2)OCCCC[C@H](C)O3)cc1	0	0	-	0	0	0
